Test [1] can be described thus: Inhibitory activity of compound against inosine-uridine nucleoside hydrolase (IU-NH) from crithidia fasciculata. The gist of the method:
(§1)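 Values are inhibition constants (Ki) against the nucleoside hydrolases: nonspecific inosine-uridine NH from *Crithidia fasciculata* and purine-specific inosine-adenosine-guanosine NH from *Trypanosoma brucei brucei*.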

The nature of test [2]: Inhibitory activity of compound against […] inosine-adenosine-guanosine nucleoside hydrolase (IAG-NH) from Trypanosoma brucei. The method, boiled down:
as §1

Test [3] concerns the target T1, Purine nucleoside phosphorylase (Homo sapiens) (UniProt P00491).
T1 sequence (whole entry): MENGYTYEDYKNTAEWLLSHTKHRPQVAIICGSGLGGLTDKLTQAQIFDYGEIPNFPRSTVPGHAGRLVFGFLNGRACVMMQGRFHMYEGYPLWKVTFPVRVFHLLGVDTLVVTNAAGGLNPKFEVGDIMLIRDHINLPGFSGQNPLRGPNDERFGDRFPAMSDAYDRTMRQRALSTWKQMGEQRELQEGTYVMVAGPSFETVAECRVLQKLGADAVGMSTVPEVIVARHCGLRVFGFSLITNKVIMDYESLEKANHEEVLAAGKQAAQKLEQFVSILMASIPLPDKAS

Test [4] concerns the target T2, Purine nucleoside phosphorylase (Bos taurus) (UniProt P55859).
T2 sequence (whole entry): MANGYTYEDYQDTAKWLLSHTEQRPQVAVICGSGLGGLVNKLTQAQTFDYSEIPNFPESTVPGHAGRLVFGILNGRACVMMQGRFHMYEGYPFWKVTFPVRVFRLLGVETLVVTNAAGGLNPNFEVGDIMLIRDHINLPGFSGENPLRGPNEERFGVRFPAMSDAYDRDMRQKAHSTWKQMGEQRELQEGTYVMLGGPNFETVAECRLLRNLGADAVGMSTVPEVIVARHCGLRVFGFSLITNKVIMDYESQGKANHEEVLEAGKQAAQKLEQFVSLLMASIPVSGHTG

Test [5] deals with T3, Purine nucleoside phosphorylase (Bos taurus, UniProt P55859).
T3 sequence (P55859 whole entry): T2 sequence (whole entry)
As to the kind of experiment: Inhibitory activity of compound against bovine purine nucleoside phosphorylase (PNP).

Test [6] deals with T4, Purine nucleoside phosphorylase (Homo sapiens, UniProt P00491).
T4 sequence (P00491 whole entry): T1 sequence (whole entry)
As to the kind of experiment: Inhibitory activity of compound against human purine nucleoside phosphorylase (PNP).

A word on the Ki: it is a dissociation constant, usually derived from enzyme kinetics or from competition with a known ligand. Regarding `Nc1[nH]cnc2c(C3N[C@H](CO)[C@H](O)[C@@H]3O)cnc1-2` (stereo partly specified), the inhibitory constant (Ki) was 7.2 nM in test [1] and 0.9 nM in test [2].
As to `Nc1nc2c([C@@H]3N[C@H](CO)[C@@H](O)[C@H]3O)c[nH]c2c(=O)[nH]1`, the K6 in test [3] is 0.0015 s⁻¹; in test [4], 0.00019 s⁻¹. Further, the Ki in test [5] was 0.03 nM; in test [6], 0.029 nM.
With `O=c1[nH]cnc2c([C@@H]3N[C@H](CO)[C@@H](O)[C@H]3O)c[nH]c12` [FORODESINE], the Ki in test [1] worked out at 42 nM; in test [2], 24 nM; in test [5], 0.023 nM. In addition, the K6 came to 0.0015 s⁻¹ in test [3] and 4e-05 s⁻¹ in test [4].
For the compound `OC[C@H]1N[C@@H](c2n[nH]c3c(O)ncnc23)[C@H](O)[C@@H]1O`, the Ki in test [1] is 1600 nM; in test [2], 13900 nM; in test [5], 0.042 nM; in test [6], 0.104 nM. Moreover, the K6 in test [3] is 0.013 s⁻¹; in test [4], 0.021 s⁻¹.
As for `NC(=O)c1[nH]cc(C2N[C@H](CO)[C@H](O)[C@@H]2O)c1N` (stereo partly specified), the Ki in test [1] stood at 3 nM; in test [2] it was 23 nM.
For `Nc1ncnc2c(C3N[C@H](CO)[C@H](O)[C@@H]3O)n[nH]c12` (stereo partly specified), in that order: 150 nM and 14000 nM.
As to `NC(=O)c1[nH]nc(C2N[C@H](CO)[C@H](O)[C@@H]2O)c1N` (stereo partly specified), the Ki came to 4800 nM in test [1], 3700 nM in test [2], 0.06 nM in test [5] and 0.096 nM in test [6]. Besides, in test [4], the K6 is 0.019 s⁻¹.

(Values after ChEMBL document CHEMBL1145014, “8-Aza-immucillins as transition-state analogue inhibitors of purine nucleoside phosphorylase and nucleoside hydrolases” (J Med Chem, 2003).)
